Boron incorporation and IC50 data for two compounds are collected here from ChEMBL document CHEMBL1126753, “1-Carboranyl-3-(2-methylaziridino)-2-propanol. Synthesis, selective uptake by B-16 melanoma, and selective cytotoxicity toward cancer cells” (J Med Chem, 1993).

For experiment [1], the system named is B16. Put plainly: Boron incorporation into B-16 […] tumor cell after 2 hours. The experiment is classed as functional. The gist of the method:
(§1)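 Cells grown to confluence in 150-mm dishes (about 5.0 × 10⁶ cells/dish), then exposed to carrier (1.5 ppm carborane or 200 ppm BPA-HCl) in Eagle-MEM with 10% FCS at 37 °C. Cells were washed thrice in Ca-Mg-free PBS, scraped, digested in HClO₄–H₂O₂ for 1 h at 75 °C, and filtered. Boron was measured by ICP-AES, untreated-dish boron subtracted, and reported as μg/10⁶ cells; two replicates, SD.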

Experiment [2] concerns B16. Put plainly: Boron incorporation into B-16 […] tumor cell after 24 hours. Type of experiment: functional. The gist of the method:
as §1

Experiment [3] has as its system TIG-1-20. Put plainly: Boron incorporation into TIG-1-20 human fetal lung normal cell line after 24 hours. Type of experiment: functional. The gist of the method: as §1
Experiment [4] deals with TIG-1-20. Put plainly: Boron incorporation into TIG-1-20 human fetal lung normal cell line after 2 hours. Type of experiment: functional. An outline of the steps: as §1
Experiment [5] concerns Tumor cell line. In words: (§2) Inhibition of growth of IMR 32 human tumor cell line. The experiment is classed as functional, cell-based. An outline of the steps:
(§3)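 1 × 10⁶ cells per 60-mm dish in Eagle-MEM plus 10% FCS, treated with 1, 2.5, 5, 10, 25, 50 or 100 ppm compound (DMSO vehicle) for 3 days at 37 °C in CO₂. Cells were washed with PBS, trypsinized and counted; the count is a percentage of untreated control, and IC50 is the concentration giving 50% of control cell number.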

Experiment [6] has as its system IMR-32. Described as §2. The experiment is classed as functional, cell-based. An outline of the steps:
as §3

In the case of `NC(Cc1ccc(B(O)O)cc1)C(=O)O` (stereo not given), the Boron incorporation is recorded as 0.22 ug/10e6 in experiment [1], 0.28 ug/10e6 in experiment [2], 0.26 ug/10e6 in experiment [3] and 0.17 ug/10e6 in experiment [4].
For the compound `CC1CN1CC(O)CC1CC1` (stereo not given), the Boron incorporation stood at 0.25 µg in experiment [1], 0.26 ug/10e6 in experiment [2], 0.11 ug/10e6 in experiment [3] and 0.14 ug/10e6 in experiment [4]. For the same compound, the IC50 in experiment [5] was 0.0000319 M mol/dm 3; in experiment [6], 8.2e-6 ppm g dm**-3.
